Test results from ChEMBL document CHEMBL2413013, “Triplex-forming ability of oligonucleotides containing 1-aryl-1,2,3-triazole nucleobases linked via a two atom-length spacer” (Bioorg Med Chem, 2013).

Columns and labels:
[1] = Binding affinity to hairpin double stranded DNA TA base pair in sodium cacodylate buffer at pH 6.8 assessed as triplex-forming ability measuring melting temperature after by UV melting experiment
Method in brief: (§1)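 TFO and hairpin dsDNA target, each strand at 1.89 μM final, in 10 mM sodium cacodylate (pH 6.8) with 100 mM KCl and 50 mM MgCl₂. Annealed in boiling water, then cooled slowly to 5 °C. Melting was followed at 260 nm from 5 to 90 °C at 0.5 °C/min. Tm was taken by the two-point average method, mean of three independent runs.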

[2] = Binding affinity to hairpin double stranded DNA CG base pair in sodium cacodylate buffer at pH 6.8 assessed as triplex-forming ability measuring melting temperature after by UV melting experiment; method in brief: as §1
[3] = Binding affinity to hairpin double stranded DNA AT base pair in sodium cacodylate buffer at pH 6.8 assessed as triplex-forming ability measuring melting temperature after by UV melting experiment; method in brief: as §1
[4] = Binding affinity to hairpin double stranded DNA GC base pair in sodium cacodylate buffer at pH 6.8 assessed as triplex-forming ability measuring melting temperature after by UV melting experiment; method in brief: as §1

## Cc1cn([C@H]2C[C@H](O[PH](OCCC#N)(OC[C@H]3O[C@@H](n4cc(C)c(=O)[nH]c4=O)C[C@@H]3O[PH](OCCC#N)(OC[C@H]3O[C@@H](n4cc(C)c(=O)[nH]c4=O)C[C@@H]3O[PH](OCCC#N)(OC[C@H]3O[C@@H](n4cc(C)c(=O)[nH]c4=O)C[C@@H]3O[PH](OCCC#N)(OC[C@H]3O[C@@H](n4cc(C)c(=O)[nH]c4=O)C[C@@H]3O[PH](OCCC#N)(OC(C)[C@H]3O[C@@H](n4ccc(N)nc4=O)C[C@@H]3O[PH](OCCC#N)(OC[C@H]3O[C@@H](n4cc(C)c(=O)[nH]c4=O)C[C@@H]3O[PH](OCCC#N)(OC[C@H]3O[C@@H](CCc4cn(-c5cccc(O)c5)nn4)C[C@@H]3OP(=O)(O)OC[C@H]3O[C@@H](n4cc(C)c(=O)[nH]c4=O)C[C@@H]3O[PH](OCCC#N)(OC(C)[C@H]3O[C@@H](n4ccc(N)nc4=O)C[C@@H]3O[PH](OCCC#N)(OC[C@H]3O[C@@H](n4cc(C)c(=O)[nH]c4=O)C[C@@H]3O[PH](OCCC#N)(OC(C)[C@H]3O[C@@H](n4ccc(N)nc4=O)C[C@@H]3O[PH](OCCC#N)(OC[C@H]3O[C@@H](n4cc(C)c(=O)[nH]c4=O)C[C@@H]3O[PH](OCCC#N)(OC(C)[C@H]3O[C@@H](n4ccc(N)nc4=O)C[C@@H]3O[PH](OCCC#N)(OC[C@H]3O[C@@H](n4cc(C)c(=O)[nH]c4=O)C[C@@H]3O)N(C(C)C)C(C)C)N(C(C)C)C(C)C)N(C(C)C)C(C)C)N(C(C)C)C(C)C)N(C(C)C)C(C)C)N(C(C)C)C(C)C)N(C(C)C)C(C)C)N(C(C)C)C(C)C)N(C(C)C)C(C)C)N(C(C)C)C(C)C)N(C(C)C)C(C)C)N(C(C)C)C(C)C)N(C(C)C)C(C)C)[C@@H](CO)O2)c(=O)[nH]c1=O (some centres undefined)
[1]
  Tm: 22 °C
[2]
  Tm: 22 °C
[3]
  Tm: 21 °C
[4]
  Tm: 21 °C
